Measurements published in ChEMBL document CHEMBL4024783, “Alkylated Piperazines and Piperazine-Azole Hybrids as Antifungal Agents” (J Med Chem, 2018).
Converted amounts (≈) assume the structure as drawn. The source made the active and inactive calls. The calls are words filed in the database; no cut-off is given here.

Tests used:
Nakaseomyces glabratus [1] = test: Fungicidal activity against Candida glabrata ATCC 2001 at 4 times MIC incubated for 24 hrs by time kill assay; assay type: functional; details: CBS 138
Method in brief: (§1)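 Overnight YPD cultures were diluted in RPMI 1640 to OD600 0.12–0.13; initial inoculum 1–4 × 10^5 CFU/mL. […] Shaken at 200 rpm, 35 °C, for 24 h, sampling at 0, 3, 6, 9, 12 and 24 h. Serial dilutions were plated on PDA and CFU counted; detection limit 100 CFU/mL; duplicate.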

Candida albicans [2] = test: Antifungal activity against Candida albicans ATCC 10231 after 48 hrs by broth dilution method; assay type: functional; details: ATCC 10231, 48 h
Candida albicans [3] = test: Antifungal activity against Candida albicans ATCC 64124 after 48 hrs by broth dilution method; assay type: functional; details: Candida albicans, ATCC 64124, 48 h
Method in brief: (§2)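 CLSI M27-A3 broth microdilution with minor modifications. Overnight YPD culture grown at 35 °C, 200 rpm, adjusted to OD600 0.12, diluted in RPMI 1640 buffered to pH 7.0 with 0.165 M MOPS to a final 1–2 × 10^3 CFU/mL. Test compounds at 0.015–31.3 µg/mL, 48 h at 35 °C, DMSO <1.25%. […] Triplicate.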

Candida albicans [4] = test: Antifungal activity against itraconazole and fluconazole susceptible Candida albicans ATCC MYA-2876 after 48 hrs by broth dilution method; assay type: functional; details: Candida albicans, ATCC MYA-2876, 48 h
Candida albicans [5] = test: Antifungal activity against itraconazole and fluconazole resistant Candida albicans ATCC 90819 after 48 hrs by broth dilution method; assay type: functional; details: Candida albicans, ATCC 90819, 48 h; method in brief: as §2
Candida albicans [6] = test: Antifungal activity against itraconazole and fluconazole susceptible Candida albicans ATCC MYA-2310 after 48 hrs by broth dilution method; assay type: functional; details: Candida albicans, ATCC MYA-2310, 48 h
Candida albicans [7] = test: Antifungal activity against itraconazole and fluconazole resistant Candida albicans ATCC MYA-1237 after 48 hrs by broth dilution method; assay type: functional; details: Candida albicans, ATCC MYA-1237, 48 h; method in brief: as §2
Candida albicans [8] = test: Antifungal activity against itraconazole and fluconazole resistant Candida albicans ATCC MYA-1003 after 48 hrs by broth dilution method; assay type: functional; details: Candida albicans, ATCC MYA-1003, 48 h; method in brief: as §2
Nakaseomyces glabratus [9] = test: Antifungal activity against Candida glabrata ATCC 2001 after 48 hrs by broth dilution method; assay type: functional, CBS 138; details: Nakaseomyces glabratus, CBS 138, 48 h
Pichia kudriavzevii = test: Antifungal activity against Candida krusei ATCC 6258 after 48 hrs by broth dilution method; assay type: functional; details: Pichia kudriavzevii, ATCC 6258, 48 h
Method in brief: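 Yeasts tested per CLSI M27-A3 with minor changes. An overnight YPD culture (35 °C, 200 rpm) was adjusted to OD600 0.12 and diluted in MOPS-buffered RPMI 1640 (pH 7.0) to a final 1–2 × 10^3 CFU/mL. Compounds 0.015–31.3 µg/mL, DMSO <1.25%.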

Candida parapsilosis [10] = test: Antifungal activity against Candida parapsilosis ATCC 22019 after 48 hrs by broth dilution method; assay type: functional; details: Lodderomyces parapsilosis, ATCC 22019, 48 h
Aspergillus flavus = test: Antifungal activity against Aspergillus flavus ATCC MYA-3631 after 48 hrs by broth dilution method; assay type: functional; details: ATCC MYA-3631, 48 h
Aspergillus nidulans [11] = test: Antifungal activity against Aspergillus nidulans ATCC 38163 after 48 hrs by broth dilution method; assay type: functional; details: Aspergillus nidulans, ATCC 38163, 48 h
Method in brief: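 A. nidulans run per CLSI M38-A2. PDA spores were filtered through glass wool and counted by hemocytometer. Test range 0.03–31.3 µg/mL in MOPS-buffered RPMI 1640 (pH 7.0), final 5 × 10^5 CFU/mL.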

Aspergillus terreus = test: Antifungal activity against Aspergillus terreus ATCC MYA-3633 after 48 hrs by broth dilution method; assay type: functional; details: Aspergillus terreus, ATCC MYA-3633, 48 h
Method in brief: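 Molds tested per CLSI M38-A2. Spores were harvested from sporulating PDA cultures by filtering through glass wool and counted on a hemocytometer. Serial dilutions (0.03–31.3 µg/mL) were made in RPMI 1640 buffered to pH 7.0 with 0.165 M MOPS, final inoculum 5 × 10^5 CFU/mL.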

Candida albicans [12] = test: Antifungal activity against Candida albicans ATCC 10231 after 48 hrs in the presence of 10% FBS by broth dilution method; assay type: functional; details: ATCC 10231, 48 h
Candida parapsilosis [13] = test: Antifungal activity against Candida parapsilosis ATCC 22019 after 48 hrs in the presence of 10% FBS by broth dilution method; assay type: functional; details: Lodderomyces parapsilosis, ATCC 22019, 48 h
Aspergillus nidulans [14] = test: Antifungal activity against Aspergillus nidulans ATCC 38163 after 48 hrs in the presence of 10% FBS by broth dilution method; assay type: functional; details: ATCC 38163, 48 h
Candida albicans [15] = test: Antibiofilm activity against voriconazole resistant Candida albicans ATCC 64124 sessile cells incubated for 24 hrs by XTT reduction assay; assay type: functional; details: ATCC 64124, 24 h
Method in brief: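 Strain B grown overnight in YPD broth at 35 °C, diluted to OD600 0.1 (~10^6 CFU/mL), then grown statically for 24 h at 37 °C to form biofilm. Washed with PBS, then drug in RPMI 1640 at 0.12–62.5 µg/mL for 24 h at 37 °C. Read-out: XTT 0.5 mg/mL with menadione 1 µM, 2 h, A490. SMIC50/SMIC80 are 50%/80% decreases versus drug-free biofilm. Duplicate.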

Candida parapsilosis [16] = test: Fungistatic activity against Candida parapsilosis ATCC 22019 up to 8 times MIC incubated for 24 hrs by time kill assay; assay type: functional; method in brief: as §1
[17] = Cytotoxicity against human A549 cells assessed as cell survival at 7.8 ug/mL after 24 hrs by resazurin-based fluorescence assay; details: read-out: Survival
Method in brief: (§3)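 Cells were grown in DMEM with 10% FBS and 1% Pen/Strep at 37 °C, 5% CO2. HEK-293 was seeded at 10000 cells/well; A549 and BEAS-2B at 3000 cells/well. After 16 h, cells were exposed for 24 h to final 0.13–31 µg/mL in 0.1–0.4% DMSO, then given resazurin for 6–10 h. Read at ex 560/em 590. […] Run in duplicate.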

[18] = Cytotoxicity against HEK293 cells assessed as cell survival at 7.8 ug/mL after 24 hrs by resazurin-based fluorescence assay; details: human, read-out: Survival; method in brief: as §3
[19] = Cytotoxicity against human BEAS2B cells assessed as cell survival at 7.8 ug/mL after 24 hrs by resazurin-based fluorescence assay; details: BEAS-2B cells, read-out: Survival; method in brief: as §3
[20] = Aqueous solubility of the compound; assay type: physicochemical; details: buffer
[21] = Solubility of the compound in DMSO; assay type: physicochemical
Candida albicans [22] = test: Ratio of MIC80 for voriconazole resistant Candida albicans ATCC 64124 sessile cells to MIC for voriconazole resistant Candida albicans ATCC 64124; assay type: functional
Candida albicans [23] = test: Antifungal activity against Candida albicans ATCC 10231 at 7.8 ug/mL incubated for 1 hr by propidium iodide staining-based fluorescence microscopic method; assay type: functional
Method in brief: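 C. albicans ATCC 10231 grown overnight in YPD broth at 35 °C with shaking at 200 rpm, then transferred to RPMI 1640. Cells were exposed to drug and stained with propidium iodide, which enters only cells with compromised membranes. Uptake was judged by fluorescence microscopy against an untreated control.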

Candida albicans [24] = test: Inhibition of 14alpha-demethylase in Candida albicans ATCC 10231 assessed as ergosterol levels at 0.975 ug/mL by GC-MS analysis; design: scale not given: the % may be the effect or the level left
Method in brief: (§4)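 C. albicans ATCC 10231 was treated with drug or DMSO (no-drug control). Sterols were extracted and analysed by GC-MS; lanosterol, eburicol, ergosterol and 14α-methyl ergosta-8,24(28)-diene-3β,6α-diol were quantified as percent of sterols.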

Candida albicans [25] = test: Inhibition of 14alpha-demethylase in Candida albicans ATCC 10231 assessed as lanosterol levels at 0.975 ug/mL by GC-MS analysis; design: scale not given: the % may be the effect or the level left; method in brief: as §4
Candida albicans [26] = test: Inhibition of 14alpha-demethylase in Candida albicans ATCC 10231 assessed as eburicol levels at 0.975 ug/mL by GC-MS analysis; design: scale not given: the % may be the effect or the level left; method in brief: as §4
Candida albicans [27] = test: Inhibition of 14alpha-demethylase in Candida albicans ATCC 10231 assessed as 14alpha-methyl ergosta-8,24(28)-dien-3beta,6alpha-diol levels at 0.975 ug/mL by GC-MS analysis; design: scale not given: the % may be the effect or the level left; method in brief: as §4
Candida albicans [28] = test: Inhibition of 14alpha-demethylase in Candida albicans ATCC 10231 assessed as total sterol levels at 0.975 ug/mL by GC-MS analysis; design: scale not given: the % may be the effect or the level left; method in brief: as §4

| Compound | MIC (Candida albicans [2]) [µM] | MIC (Candida albicans [3]) [µM] | MIC (Candida albicans [4]) [µM] | MIC (Candida albicans [5]) [µM] | MIC (Candida albicans [6]) [µM] | MIC (Candida albicans [7]) [µM] | MIC (Candida albicans [8]) [µM] | MIC (Nakaseomyces glabratus [9]) [µM] | MIC (Pichia kudriavzevii) [µM] | MIC (Candida parapsilosis [10]) [µM] | MIC (Aspergillus flavus) [µM] | MIC (Aspergillus nidulans [11]) [µM] | MIC (Aspergillus terreus) [µM] | MIC (Candida albicans [12]) [µg/mL] | MIC (Candida parapsilosis [13]) [µg/mL] | MIC (Aspergillus nidulans [14]) [µg/mL] | MIC50 (Candida albicans [15]) [µg/mL] | MIC80 (Candida albicans [15]) [µg/mL] | solubility [20] | solubility [21] | other results |
| --- | --- | --- | --- | --- | --- | --- | --- | --- | --- | --- | --- | --- | --- | --- | --- | --- | --- | --- | --- | --- | --- |
| CCCCCCCCCCCCN1CCN(CC(O)(Cn2cncn2)c2ccc(F)cc2F)CC1 (stereo not drawn) | 3.9 (≈ 1.92 µg/mL) | 15.9 (≈ 7.82 µg/mL) | 7.9 (≈ 3.88 µg/mL) | 7.9 (≈ 3.88 µg/mL) | 15.9 (≈ 7.82 µg/mL) | 15.9 (≈ 7.82 µg/mL) | 31.7 (≈ 15.6 µg/mL) | 2 (≈ 0.983 µg/mL) | 0.98 (≈ 0.482 µg/mL) | 0.03 (≈ 0.0148 µg/mL) | 3.9 (≈ 1.92 µg/mL) | 7.9 (≈ 3.88 µg/mL) | 7.9 (≈ 3.88 µg/mL) | 1.95 | 0.06 | 3.9 | 7.8 (≈ 15.9 µM) | 15.6 (≈ 31.7 µM) | Soluble | Soluble | Activity (Nakaseomyces glabratus [1]): Active; Activity (Candida parapsilosis [16]): Active; viability at 24 h, 7.8 ug/mL [17]: < 40%; viability at 24 h, 7.8 ug/mL [18]: < 40%; viability at 24 h, 7.8 ug/mL [19]: < 40%; Ratio (Candida albicans [22]): 1 - 2 |
| CCCCCCCCCCCCN1CCN(CC(O)(Cn2cncn2)c2ccc(Cl)cc2Cl)CC1 (stereo not drawn) | 3.7 (≈ 1.94 µg/mL) | 14.9 (≈ 7.82 µg/mL) | 7.4 (≈ 3.88 µg/mL) | 7.4 (≈ 3.88 µg/mL) | 7.4 (≈ 3.88 µg/mL) | 7.4 (≈ 3.88 µg/mL) | 3.7 (≈ 1.94 µg/mL) | 1.9 (≈ 0.997 µg/mL) | 3.7 (≈ 1.94 µg/mL) | 0.46 (≈ 0.241 µg/mL) | 7.4 (≈ 3.88 µg/mL) | 3.7 (≈ 1.94 µg/mL) | 3.7 (≈ 1.94 µg/mL) | 1.95 | 0.24 | 3.9 | 15.6 (≈ 29.7 µM) | 31.3 (≈ 59.7 µM) | Soluble | Soluble | Activity (Candida albicans [23]): inactive; Activity (Candida albicans [24]): 50.6%; Activity (Candida albicans [25]): 29.5%; Activity (Candida albicans [26]): 1.15%; Activity (Candida albicans [27]): 11.1%; Ratio (Candida albicans [22]): 2 - 4; Activity (Candida albicans [28]): 3.56 to 4.08% |
